Measurements pooled from the literature.
Protocols differ between the studies behind these lines.
Target: Tyrosine-protein kinase Blk (BLK, Homo sapiens, UniProt P51451)

| SMILES | assay | setting | endpoint | value |
| --- | --- | --- | --- | --- |
| O=c1[nH]c2ccccc2n1C1CCN(Cc2ccc(-c3[nH]c4cc5ncnc5cc4nc3-c3ccccc3)cc2)CC1 | cell-free assay | 0.5 µM | remaining signal | 106% |
| Cc1nn(C)cc1-c1nc2c(N3CCN(Cc4ccc(Cl)cc4)CC3)c(Cl)cnc2[nH]1 | binding, competition with immobilised ligand | 1 µM | remaining binding | 100% |
| C#Cc1n[nH]c2c(-c3cn([C@@H](C)c4ccccn4)c(=O)[nH]c3=O)cc(F)cc12 | enzyme activity, inhibitor | 0.1 µM | inhibition | -5.3% |
| COc1ncccc1-c1cnn2ccc(N3CCN(C(=O)OC(C)C)CC3)nc12 | binding, competition with immobilised ligand | 1 µM | remaining binding | 100% |
| Cn1cc(-c2cccc(N3CCc4c(sc5c4CC(C)(C)C5)C3=O)c2CO)cc(Nc2ccncn2)c1=O | enzyme activity, inhibitor | 1 µM | inhibition | -3% |
| C#Cc1n[nH]c2c(-c3cn([C@@H](C)c4ccccc4)c(=O)[nH]c3=O)cc(F)cc12 | enzyme activity, inhibitor | 0.1 µM | inhibition | -5.4% |
| Cn1cc(-c2cc(F)cc(N3CCn4c(cc5c4CCCC5)C3=O)c2CO)cc(Nc2ccc(N3CCN(C4COC4)CC3)cn2)c1=O | enzyme activity, inhibitor | 0.1 µM | inhibition | 14% |
| CC(C)(C)c1cc(C=C(C#N)C#N)cc(Br)c1O | enzyme activity, inhibitor | 0.5 µM | remaining activity | 97.9% |
| Nc1ncc(-c2nc(N3CCOCC3)nc(N3CCOCC3)n2)c(C(F)F)n1 | binding, competition with immobilised ligand | 10 µM | remaining binding | 70% |
| COc1cc(Nc2ncc(F)c(Nc3ccc4c(n3)NC(=O)C(C)(C)O4)n2)cc(OC)c1OC | binding, competition with immobilised ligand | 10 µM | inhibition | 100% |
| Cn1cncc1[C@](O)(COc1ccc(C#N)cc1-c1ccc(OC(F)(F)F)cc1)c1ccc(C#N)cc1 | cell-free assay, competition with immobilised ligand | 1 µM | remaining binding | 90% |
